This is a sample that favours compounds with a hit; in the whole collection about 3.2% have one here.
14-3-3 Bad PPI = inhibitors of 14-3-3 zeta/Bad binding, primary screen, biochemical, TR-FRET, bovine 14-3-3 zeta | 14-3-3 protein zeta/delta (Bos taurus), P63103 | TR-FRET 14-3-3zeta/Dy647-pBad peptide displacement, 1 h | inhibition, % at 21.7 µM | 220,000 tested, 0.71% active | AID 781, 2007;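 active = inhibition above about 70%, limit read from the data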;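 also: 0% = full 14-3-3 plus peptide FRET controls and 100% = background without 14-3-3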
Target sequence (P63103 whole entry, looked up): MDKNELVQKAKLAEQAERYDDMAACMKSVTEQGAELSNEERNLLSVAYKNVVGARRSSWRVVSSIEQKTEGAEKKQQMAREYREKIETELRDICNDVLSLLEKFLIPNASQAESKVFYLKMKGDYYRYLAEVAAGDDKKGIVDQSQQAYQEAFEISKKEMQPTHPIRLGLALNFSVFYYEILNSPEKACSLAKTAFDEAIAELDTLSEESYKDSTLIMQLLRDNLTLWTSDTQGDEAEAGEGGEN
Hck Nef HTS = inhibitors of Nef-activated human Hck kinase, primary screen, biochemical, Z-Lyte FRET, 384-well, Hck-YEEI; Tyrosine-protein kinase HCK (Homo sapiens), P08631; Recombinant Hck-YEEI plus Nef, Z-Lyte FRET kinase assay; inhibition, % at 20 µM; 220,000 tested, 0.68% active; AID 463187, 2010;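 active = Hck-Nef kinase inhibition above about 50%, limit read from the data; inactive = inhibition below that limit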;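 also: 0% = DMSO with Hck plus Nef and 100% = Hck alone without Nef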
Target sequence (P08631 whole entry, looked up): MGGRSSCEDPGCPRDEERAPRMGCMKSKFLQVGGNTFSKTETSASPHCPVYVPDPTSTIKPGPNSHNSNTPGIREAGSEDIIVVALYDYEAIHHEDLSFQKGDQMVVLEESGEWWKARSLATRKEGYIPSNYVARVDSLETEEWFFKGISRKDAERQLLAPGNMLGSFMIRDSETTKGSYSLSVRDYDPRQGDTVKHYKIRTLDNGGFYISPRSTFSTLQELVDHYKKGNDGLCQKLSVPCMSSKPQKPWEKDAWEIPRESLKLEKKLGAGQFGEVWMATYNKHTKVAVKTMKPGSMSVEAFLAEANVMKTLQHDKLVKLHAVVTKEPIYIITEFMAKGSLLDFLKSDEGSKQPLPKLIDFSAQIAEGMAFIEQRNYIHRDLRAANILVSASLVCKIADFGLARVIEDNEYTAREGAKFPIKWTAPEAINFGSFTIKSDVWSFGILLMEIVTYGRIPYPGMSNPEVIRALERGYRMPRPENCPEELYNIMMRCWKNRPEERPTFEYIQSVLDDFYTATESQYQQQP
Mcl1 Bid PPI = Mcl-1/Bid binding inhibitors, primary screen, biochemical, TR-FRET, 1536-well. Induced myeloid leukemia cell differentiation protein Mcl-1 (Homo sapiens), Q07820. TR-FRET Mcl-1/Bid-Dy647 peptide binding. inhibition, % at 21.7 µM. 220,000 tested, 0.97% active. AID 1021, 2008;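 active = compounds that cut the binding signal by more than half at the single screening dose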;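 also: His-tagged Mcl-1 with europium anti-His antibody binding Bid BH3 peptide; 0% = Mcl-1 plus peptide wells and 100% = peptide-only wells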
Calb biofilm kill = clotrimazole potentiators killing C. albicans biofilm, primary screen, 4-compound mixtures; AID 1242, 2008; inhibition, % at 7.6 µM; C. albicans biofilm persisters + clotrimazole, fluorescence viability; primary screen in compound mixtures of four per well; 120,000 tested, 0.02% active;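 active = inhibition above 30.3% in the primary screen of four-compound pools, then above 30% when the compound was retested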;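 also: compounds exposed to preformed 24 h biofilms for 48 h; 0% = untreated biofilm control and 100% = clotrimazole plus chlorhexidine kill blank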
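System: C. albicans CAF4-2 wild-type biofilms; Medium: RPMI/MOPS medium, pH 7.0; Reagent: Clotrimazole, 50 µg/mL; Times: biofilm formation 24 h, compound exposure 48 h, 37 °C; Detection: 2-h Alamar Blue fluorescence, 535/590 nm excitation/emission; Evaluation: percent inhibition of biofilm viability.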
Mcl1-Noxa inh = Mcl-1/Noxa binding inhibitors, primary screen, biochemical, TR-FRET, 1536-well. Induced myeloid leukemia cell differentiation protein Mcl-1 (Homo sapiens), Q07820. TR-FRET Mcl-1/Noxa peptide binding, 2 h. inhibition, % at 21.7 µM. 220,000 tested, 1.5% active. AID 1022, 2008;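 active = compounds that cut the protein-peptide binding signal by more than 50% relative to plate controls in a single-dose test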;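 also: His-tagged Mcl-1 with rhodamine Noxa BH3 peptide and terbium anti-His antibody; 0% = Mcl-1 plus Noxa peptide wells and 100% = peptide-only wells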
Bim-Mcl-1 = inhibitors of Bim peptide binding to Mcl-1, primary screen, biochemical, bead-based flow cytometry, multiplex; AID 1009, 2008; Bim peptide-Mcl-1 binding; 190,000 tested, 0.1% active; inhibition, % at 10 µM; in the data active = inhibition above about 40%;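 also: 0% = no compound tracer wells and 100% = peptide blocker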
The depositor's hits bear a star; . = no result given; [ ] = dose if it differs, or a comment.

SMILES | 14-3-3 Bad PPI | Hck Nef HTS | Mcl1 Bid PPI | Calb biofilm kill | Mcl1-Noxa inh | Bim-Mcl-1
CCOc1ccc(/C=c2\sc3nc(-c4ccco4)nn3c2=O)cc1OCC | -6.9 | 3.5 | -1.5 | . | 26.8 | 12.0
CCOC(=O)c1nc(C)sc1-c1ccnn1S(=O)(=O)c1ccc(C)cc1 | -1.0 | 7.1 | 69.4* | 17.7 | 0.5 | .
COC(=O)c1sc(NC(=O)c2c(OC)cccc2OC)c(C#N)c1C | -8.8 | 18.6 | -0.5 | 16.9 | 9.2 | 0.0
CN=c1scc(-c2cccs2)n1/N=C/c1ccccc1O | 13.2 | 2.0 | -37.1 | -9.2 | 2.6 | -7.0
COc1ccc(Cl)cc1-n1c(C)cc(C(=O)O)c1C | -10.1 | 1.3 | -73.4 | . | -0.1 | -170.0
CCCCN(C(=O)CSc1nnc(-c2ccccc2OC)n1C)c1c(N)n(Cc2ccccc2)c(=O)[nH]c1=O | 5.1 | 0.8 | -21.8 | 15.8 | 28.5 | -1.0
COc1ccc(C(CC(=O)N2CCCC2)c2c(OC)cc(OC)c3c(-c4ccccc4)cc(=O)oc23)cc1 (stereo not drawn) | 39.8 | 28.8 | -111.0 | 14.9 | 86.5* | .
NNc1nc(N)c2c(n1)-c1ccccc1CC21CCCC1 | 81.6*[fluorescence artefact?] | 5.3 | -64.3 | 25.0 | -64.1 | -2.0
O=C(NCc1ccc(/C=c2\sc3n(c2=O)CCN=3)o1)C(=O)Nc1ccccc1 | -8.8 | 42.0 | -51.4 | 8.3 | 56.0* | 1.0
CC1CCN(C(=O)CSc2ccc(-c3ccccc3)nn2)CC1 | -11.1 | -0.7 | -16.1 | 11.9 | 7.5 | 0.0
O=C(CSc1nnc(-c2ccco2)c(-c2ccco2)n1)Nc1ccccc1 | 54.4 | -2.9 | 23.1 | . | 89.6* | -1.0
COc1ccc(N2CCN(C(=O)CCN3C(=S)NC(C)(C)CC3C)CC2)cc1 (stereo not drawn) | -9.9 | 26.0 | -52.8 | 23.5 | -7.8 | 0.0
O=C(Nc1ccc(N2CCCCC2)cc1)c1ccc(F)cc1F | -0.2 | -6.3 | -26.0 | 13.3 | 1.8 | .
C(=C\c1nnc2c3ccccc3ncn12)/c1ccccc1 | -7.2 | 1.6 | -8.2 | -3.0 | -35.0 | -2.0
Cc1cccc2nc(COc3ccc4ccccc4c3Br)cn12 | 7.0 | 29.0 | -9.0 | 11.6 | 6.0 | .
O=C(CN1CCN(C(=O)c2c(F)cccc2F)CC1)Nc1ccccc1F | -8.6 | -11.8 | 4.5 | . | 16.2 | -5.0
O=C(OCC#CCSc1nc2ccccc2s1)c1ccco1 | 3.3 | 8.8 | -22.0 | . | 66.5* | 0.0
COc1cccc(C(=O)Nc2ccc3nc(N4CCN(c5ncccn5)CC4)cc(C)c3c2)c1OC | 37.9 | 34.0 | 82.8* | . | 73.7* | 6.0
O=C(NCCc1csc(-c2cccnc2)n1)c1cccs1 | 2.4 | -1.7 | 86.1* | . | 14.9 | -2.0
COCC(=O)NC1CCN(S(=O)(=O)c2cccc(C(C)=O)c2)CC1 | -4.7 | 22.6 | -10.0 | 19.5 | -1.7 | -4.0
O=C(c1ccccc1)N1CCN(Cc2ccccc2Br)CC1 | 45.6 | -0.7 | 83.7* | . | 31.6 | -1.0
O=C(O)CCn1cc(/C=C\C(=O)c2ccc(Cl)cc2)c(-c2cccc(Br)c2)n1 | -4.0 | 6.1 | 58.3* | 16.3 | 19.6 | -2.0
O=C(O)c1nnn(-c2cc(C(F)(F)F)cc(C(F)(F)F)c2)c1-c1ccccc1 | 6.7 | -7.4 | 10.5 | 18.9 | 18.6 | .
O=C1Nc2ccc(Br)cc2/C1=C/C1CC=CCC1 (stereo not drawn) | -9.7 | 3.7 | 6.0 | -1.1 | 18.7 | 2.0
COc1cccc(OC)c1C(=O)N1CCN(c2ccccn2)CC1 | -4.9 | 5.1 | 94.7* | . | 35.2 | 1.0
SMILES | 14-3-3 Bad PPI | Hck Nef HTS | Mcl1 Bid PPI | Calb biofilm kill | Mcl1-Noxa inh | Bim-Mcl-1
COc1ccc(-c2csc(NC(=O)/C(N=Nc3ccccc3)=C(\C)O)n2)cc1 | -12.2 | 24.4 | -32.7 | 16.4 | 8.9 | 41.0*
O=C(c1cccc(Cl)c1)N1CCN(Cc2ccccc2F)CC1 | 84.5* | 1.3 | 69.3* | . | 28.7 | -2.0
COc1ccc(/C=N/n2c(N)nc(-c3ccccc3)c2-c2ccccc2)cc1 | 10.9 | 2.5 | 56.5* | . | 48.3 | -3.0
COc1ccc(N2C(=O)C(CN3CCCCC3)C2c2ccccc2)cc1 (stereo not drawn) | 88.9* | 27.2 | -14.9 | 7.4 | -1.6 | -1.0
C(=N\Nc1nc2ccccc2s1)/c1ccco1 | 43.4 | 4.6 | -15.0 | . | 22.6 | -1.0
O=C(CNC(=O)c1ccc(Cl)cc1)OCC(=O)N1CCCC1 | 0.8 | -24.6 | -5.7 | 5.0 | -7.6 | 0.0
O=C(NC(=S)Nc1ccc(-c2ccc(CO)o2)cc1)c1cccs1 | 2.8 | 31.4 | -20.4 | 27.4 | 63.2* | -3.0
O=C(CNC(c1ccccc1)c1ccccc1)Nc1ccccc1-c1ccccc1 | -4.7 | -1.6 | -2.4 | 18.4 | -9.7 | -4.0
O=C(C[n+]1cc(Br)cc(Br)c1)c1cccc([N+](=O)[O-])c1 | -3.8 | 15.1 | -52.5 | 7.0 | 14.8 | -2.0
Cc1c(C(=O)N/N=C/c2ccc(-c3ccccc3[N+](=O)[O-])o2)sc(N)c1C#N | 21.1 | 6.4 | 80.0* | 13.7 | 99.3* | -3.0
Cc1cc(O)ccc1N/C=C(\C#N)c1nc2ccccc2o1 | -3.6 | 2.5 | 92.7* | 8.3 | 27.7 | -2.0
Cc1ccc(Nc2nc(N)c([N+](=O)[O-])c(NCc3ccccc3)n2)cc1 | 20.1 | 21.8 | -1.8 | 12.1 | 2.6 | .
O=C(Nc1nnc(-c2ccccc2Cl)o1)c1cc2cc([N+](=O)[O-])ccc2s1 | 44.8 | 3.2 | 35.4 | 12.1 | 55.1* | -2.0
CN=c1scc(C)n1/N=C/c1ccc(O)c(O)c1O | -1.7 | 0.3 | -83.7 | . | 91.3* | 8.0
CCCC(=O)Nc1nnc(-c2cccc(OCC)c2)s1 | 12.2 | 2.4 | 86.0* | . | 6.3 | -2.0
O=C(N/N=C/c1ccc(O)c(O)c1O)/C(=C/c1ccc([N+](=O)[O-])cc1)NC(=O)c1ccccc1 | 1.9 | -2.7 | -100.8 | . | 87.3* | 5.0
O=C1NN(c2ccc(F)c(Cl)c2)C(=O)/C1=C\c1cccc(OC(=O)c2cccs2)c1 | 15.0 | 0.4 | 45.4 | . | 94.0* | -1.0
C=CCOC(=O)C1=C(C)NC(SCC(=O)N(CC)CC)=C(C#N)C1c1ccccc1 (stereo not drawn) | -8.9 | 5.6 | -4.6 | . | 5.8 | 1.0
CCOc1ccccc1NC(=S)N1CCN(c2nc(-c3ccc(F)cc3)cs2)CC1 | -21.7 | -8.5 | -16.6 | 20.4 | 5.7 | 0.0
COc1ccc(/C=C2\SC(=O)N(CCc3nnc(N)s3)C2=O)cc1 | -2.3 | 28.6 | -73.6 | 15.9 | 43.2 | .
CCCCC1(C)OC(=O)C(=Cc2ccc(-c3ccc(Cl)c(C(=O)O)c3)o2)C(=O)O1 (stereo not drawn) | 8.7 | 19.3 | -1.1 | 1.2 | 27.6 | .
COc1ccc2[nH]c3c(=O)n(/N=C/c4ccc(OC)c(CN5CCCC5)c4)c(C)nc3c2c1 | 22.0 | -8.8 | 2.2 | 14.7 | 32.6 | .
COc1ccccc1CNC(=O)COC(=O)c1cc(-c2ccco2)nc2ccccc12 | 15.3 | 13.6 | 32.5 | . | 92.2* | 3.0
O=C1/C(=C\c2ccc(O)c(O)c2)C(c2ccccc2)=NN1c1ccccc1 | 41.3 | 18.1 | -34.4 | 7.2 | 71.2* | 1.0

High-throughput results from PubChem.
